ChEMBL document CHEMBL5329183, “Naphthylthiazoles: a class of broad-spectrum antifungals” (RSC Med Chem, 2023)
Converted amounts (≈) assume the structure as drawn. The source made the active and inactive calls. The calls are words filed in the database; no cut-off is given here.

What was measured:
[1] = Apparent permeability of the compound measured after 4 hrs by PAMPA assay; format: ADME
Method in brief: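 PAMPA: compound was placed in pH 6.5 donor buffer across a lipid-pretreated PVDF filter from pH 7.4 acceptor buffer, and incubated 4 h at ambient temperature. Donor and acceptor amounts at start and end were measured by UV absorbance to give apparent permeability.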

Cryptococcus neoformans [2] = assay: Antifungal activity against Cryptococcus neoformans NR 48773 assessed as inhibition of fungal growth incubated for 48 hrs by broth microdilution method; format: functional
Method in brief: (§1)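 Clinical isolate; CLSI broth microdilution over a range of concentrations (media listed: RPMI 1640, MOPS, YPD). MIC read as lowest concentration inhibiting growth by 50% after 48 h incubation at 35 °C.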

Candida parapsilosis [3] = assay: Antifungal activity against Candida parapsilosis ATCC 22019 assessed as inhibition of fungal growth incubated for 24 hrs by broth microdilution method; format: functional; conditions: Lodderomyces parapsilosis
Method in brief: (§2)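 Clinical isolate; CLSI broth microdilution over a range of concentrations (media listed: RPMI 1640, MOPS, YPD). MIC taken as lowest concentration giving 50% growth inhibition after 24 h at 35 °C.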

Cryptococcus neoformans [4] = assay: Antifungal activity against Cryptococcus neoformans NR 41298 assessed as inhibition of fungal growth incubated for 48 hrs by broth microdilution method; format: functional; method in brief: as §1
Cryptococcus neoformans [5] = assay: Antifungal activity against Cryptococcus neoformans NR 48767 assessed as inhibition of fungal growth incubated for 48 hrs by broth microdilution method; format: functional; method in brief: as §1
Cryptococcus neoformans [6] = assay: Antifungal activity against Cryptococcus neoformans NR 48770 assessed as inhibition of fungal growth incubated for 48 hrs by broth microdilution method; format: functional; method in brief: as §1
Nakaseomyces glabratus [7] = assay: Antifungal activity against Candida glabrata ATCC 66032 assessed as inhibition of fungal growth incubated for 24 hrs by broth microdilution method; format: functional; method in brief: as §2
Nakaseomyces glabratus [8] = assay: Antifungal activity against Candida glabrata ATCC MYA2950 assessed as inhibition of fungal growth incubated for 24 hrs by broth microdilution method; format: functional; method in brief: as §2
[9] = Antifungal activity against Cryptococcus gattii NR 43214 assessed as inhibition of fungal growth incubated for 48 hrs by broth microdilution method; format: functional, Cryptococcus gattii VGI
Method in brief: (§3)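 Broth microdilution per CLSI guidelines against clinical isolates, incubated at 35 °C for 24 h (Candida, Aspergillus) or 48 h (Cryptococcus). MIC was the lowest concentration giving 50% growth inhibition.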

[10] = Antibacterial activity against Lactobacillus casei HM334 assessed as inhibition of bacterial growth; format: toxicity; conditions: lacticaseibacillus casei
Cryptococcus neoformans [11] = assay: Antibiofilm activity against Cryptococcus neoformans NR 41300 assessed as inhibition of biofilm formation at 0.5xMIC measured after 48 hrs by crystal violet staining based analysis; format: functional
Method in brief: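 Overnight C. neoformans was washed twice in PBS and adjusted to 105 cells per mL in RPMI. Cells were exposed to compound at 0.5 × MIC for 48 h at 35 °C. Biofilm was rinsed, dried, stained with 0.1% crystal violet, and the dye extracted with glacial acetic acid; OD595 readout.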

Candida albicans [12] = assay: Antifungal activity against Candida albicans ATCC 10231 assessed as inhibition of fungal growth incubated for 24 hrs by broth microdilution method; format: functional; method in brief: as §3
Cryptococcus neoformans [13] = assay: Antifungal activity against Cryptococcus neoformans NR 41300 assessed as inhibition of fungal growth incubated for 48 hrs by broth microdilution method; format: functional; method in brief: as §1
Cryptococcus neoformans [14] = assay: Antifungal activity against Cryptococcus neoformans NR 41299 assessed as inhibition of fungal growth incubated for 48 hrs by broth microdilution method; format: functional; method in brief: as §1
[Candida] auris [15] = Antifungal activity against Candida auris 381 assessed as inhibition of fungal growth incubated for 24 hrs by broth microdilution method; format: functional; conditions: Candidozyma auris; method in brief: as §2
[Candida] auris [16] = Antifungal activity against Candida auris 382 assessed as inhibition of fungal growth incubated for 24 hrs by broth microdilution method; format: functional; conditions: Candidozyma auris; method in brief: as §2
[Candida] auris [17] = Antifungal activity against Candida auris 383 assessed as inhibition of fungal growth incubated for 24 hrs by broth microdilution method; format: functional; conditions: Candidozyma auris; method in brief: as §2
[18] = Antifungal activity against Cryptococcus gattii NR 43213 assessed as inhibition of fungal growth incubated for 48 hrs by broth microdilution method; format: functional, Cryptococcus gattii VGI; method in brief: as §3
[19] = Antibacterial activity against Lactobacillus crispatus HM370 assessed as inhibition of bacterial growth; format: toxicity
Candida albicans [20] = assay: Antifungal activity against Candida albicans NR 29448 assessed as inhibition of fungal growth incubated for 24 hrs by broth microdilution method; format: functional; method in brief: as §2
Cryptococcus neoformans [21] = assay: Anti-cryptococcal activity against Cryptococcus neoformans NR 41300 infected in mouse J774 cells assessed as log reduction of intracellular fungal colony forming unit at 4 ug/ml measured after 24 hrs; format: functional; conditions: dose 4 µg/ml
Method in brief: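 C. neoformans NR-41300 was grown 48 h in YPD, washed, and used to infect J774 macrophages at MOI ~100:1 for 1 h, followed by PBS washes. Compounds at 4 μg mL−1 (triplicate) were applied for 22 h at 37 °C, 5% CO2. Extracellular yeast were killed with amphotericin B 1 μg mL−1 for 1 h. Cells were lysed in 0.1% Triton X-100 and plated on YPD agar for 48 h at 37 °C; readout log10 CFU mL−1.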

Cryptococcus neoformans [22] = assay: Antifungal activity against Cryptococcus neoformans NR 48771 assessed as inhibition of fungal growth incubated for 48 hrs by broth microdilution method; format: functional; method in brief: as §1
Candida parapsilosis [23] = assay: Antifungal activity against Candida parapsilosis CAB 502638 assessed as inhibition of fungal growth incubated for 24 hrs by broth microdilution method; format: functional; conditions: Lodderomyces parapsilosis; method in brief: as §3
Lactobacillus gasseri = assay: Antibacterial activity against Lactobacillus gasseri HM400 assessed as inhibition of bacterial growth; format: toxicity, organism-based
[24] = Antifungal activity against Cryptococcus gattii NR 43209 assessed as inhibition of fungal growth incubated for 48 hrs by broth microdilution method; format: functional, Cryptococcus gattii VGI; method in brief: as §3
Candida albicans [25] = assay: Antifungal activity against wild type Candida albicans SC5314 assessed as inhibition of fungal growth; format: functional
Pichia kudriavzevii [26] = assay: Antifungal activity against Candida krusei CAB 396420 assessed as inhibition of fungal growth incubated for 24 hrs by broth microdilution method; format: functional; method in brief: as §3
[27] = Antifungal activity against Cryptococcus gattii NR 43210 assessed as inhibition of fungal growth incubated for 48 hrs by broth microdilution method; format: functional, Cryptococcus gattii VGI; method in brief: as §3
Pichia kudriavzevii [28] = assay: Antifungal activity against Candida krusei ATCC 34135 assessed as inhibition of fungal growth incubated for 24 hrs by broth microdilution method; format: functional; method in brief: as §3
[29] = Antifungal activity against Cryptococcus gattii NR 43216 assessed as inhibition of fungal growth incubated for 48 hrs by broth microdilution method; format: functional, Cryptococcus gattii VGI; method in brief: as §3
Escherichia coli [30] = assay: Antibacterial activity against Escherichia coli JW55031 harboring tolC mutant assessed as inhibition of bacterial growth; format: functional
Clostridioides difficile = assay: Antibacterial activity against Clostridium difficile ATCC BAA1870 assessed as inhibition of bacterial growth; format: functional
Staphylococcus aureus = assay: Antibacterial activity against Methicillin-resistant Staphylococcus aureus USA300 assessed as inhibition of bacterial growth; format: functional
Escherichia coli [31] = assay: Antibacterial activity against wild type Escherichia coli BW25113 assessed as inhibition of bacterial growth; format: functional
Aspergillus fumigatus [32] = assay: Antifungal activity against Aspergillus fumigatus NR 35303 assessed as inhibition of fungal growth incubated for 24 hrs by broth microdilution method; format: functional; method in brief: as §3
Aspergillus fumigatus [33] = assay: Antifungal activity against Aspergillus fumigatus NR 35304 assessed as inhibition of fungal growth incubated for 24 hrs by broth microdilution method; format: functional; method in brief: as §3

Work on `CC(C)NCC(O)COc1cccc2ccccc12` (stereo not drawn) [PROPRANOLOL] yielded a Papp at 4 h [1] of 76.6 ×10⁻⁶ cm/s.

With `OC(Cn1cncn1)(Cn1cncn1)c1ccc(F)cc1F` [FLUCONAZOLE] the MIC (Cryptococcus neoformans [2]) was 2 µg/mL (≈ 6.53 µM), the MIC (Candida parapsilosis [3]) was 1 µg/mL (≈ 3.27 µM) and the MIC (Cryptococcus neoformans [4]) was 2 µg/mL (≈ 6.53 µM). For the same molecule, the MIC (Cryptococcus neoformans [5]) was 1 µg/mL (≈ 3.27 µM), the MIC (Cryptococcus neoformans [6]) was 2 µg/mL (≈ 6.53 µM) and the MIC (Nakaseomyces glabratus [7]) was 8 µg/mL (≈ 26.1 µM). It also gave an MIC (Nakaseomyces glabratus [8]) of 16 µg/mL (≈ 52.2 µM), an MIC [9] of 1 µg/mL (≈ 3.27 µM) and an MIC [10] of over 128 µg/mL. For the same molecule, the Activity (Cryptococcus neoformans [11]) was “Active”, the MIC (Candida albicans [12]) was 1 µg/mL (≈ 3.27 µM) and the MIC (Cryptococcus neoformans [13]) was 1 µg/mL (≈ 3.27 µM). For the same molecule, the MIC (Cryptococcus neoformans [14]) was 1 µg/mL (≈ 3.27 µM), the MIC ([Candida] auris [15]) was 2 µg/mL (≈ 6.53 µM) and the MIC ([Candida] auris [16]) was 64 µg/mL (≈ 209 µM). The MIC ([Candida] auris [17]) was 64 µg/mL (≈ 209 µM), the MIC [18] was 2 µg/mL (≈ 6.53 µM) and the MIC [19] was over 128 µg/mL. The MIC (Candida albicans [20]) was over 128 µg/mL, the Activity (Cryptococcus neoformans [21]) was 0.25 log10CFU/ml and the MIC (Cryptococcus neoformans [22]) was 2 µg/mL (≈ 6.53 µM). For the same molecule, the MIC (Candida parapsilosis [23]) was 0.5 µg/mL (≈ 1.63 µM), the MIC (Lactobacillus gasseri) was over 128 µg/mL and the MIC [24] was 4 µg/mL (≈ 13.1 µM). The MIC (Candida albicans [25]) was 0.5 µg/mL (≈ 1.63 µM), the MIC (Pichia kudriavzevii [26]) was 16 µg/mL (≈ 52.2 µM) and the MIC [27] was 4 µg/mL (≈ 13.1 µM). The MIC (Pichia kudriavzevii [28]) was 16 µg/mL (≈ 52.2 µM) and the MIC [29] was 2 µg/mL (≈ 6.53 µM).

In the case of `Cc1nc(-c2ccc3ccccc3c2)sc1-c1nnc(N2CCC(N)C2)o1` (stereo not drawn), the MIC (Escherichia coli [30]) is reported as over 64 µg/mL, the MIC (Clostridioides difficile) is reported as over 64 µg/mL and the MIC (Candida albicans [25]) is reported as 8 µg/mL (≈ 21.2 µM). For the same molecule, the MIC (Staphylococcus aureus) was over 64 µg/mL and the MIC (Escherichia coli [31]) was over 64 µg/mL.

`Cc1nc(-c2ccc3ccccc3c2)sc1-c1nnc(N[C@H]2CC[C@H](N)CC2)o1` gave an MIC (Escherichia coli [30]) of over 64 µg/mL, an MIC (Clostridioides difficile) of 64 µg/mL (≈ 158 µM) and an MIC (Candida albicans [25]) of 64 µg/mL (≈ 158 µM). The MIC (Staphylococcus aureus) was 64 µg/mL (≈ 158 µM) and the MIC (Escherichia coli [31]) was over 64 µg/mL.

With `CCC(C)n1ncn(-c2ccc(N3CCN(c4ccc(OCC5COC(Cn6cncn6)(c6ccc(Cl)cc6Cl)O5)cc4)CC3)cc2)c1=O` (stereo not drawn) [ITRACONAZOLE] the MIC (Aspergillus fumigatus [32]) was 1 µg/mL (≈ 1.42 µM) and the MIC (Aspergillus fumigatus [33]) was 1 µg/mL (≈ 1.42 µM).

For `Cc1nc(-c2ccc3ccccc3c2)sc1-c1nnc(N2CCC[C@@H]2C(N)=O)o1`, the MIC (Escherichia coli [30]) was over 64 µg/mL, the MIC (Clostridioides difficile) was over 64 µg/mL and the MIC (Candida albicans [25]) was over 64 µg/mL. For the same molecule, the MIC (Staphylococcus aureus) was over 64 µg/mL and the MIC (Escherichia coli [31]) was over 64 µg/mL.

`CC(C(=O)O)c1cccc(C(=O)c2ccccc2)c1` (stereo not drawn) [KETOPROFEN] showed a Papp at 4 h [1] of 10.2 ×10⁻⁶ cm/s.

Work on `Cc1nc(-c2ccc3ccccc3c2)sc1-c1nnc(NCCN)o1` yielded an MIC (Escherichia coli [30]) of 64 µg/mL (≈ 182 µM), an MIC (Clostridioides difficile) of 64 µg/mL (≈ 182 µM) and an MIC (Candida albicans [25]) of 32 µg/mL (≈ 91.1 µM). The MIC (Staphylococcus aureus) was 32 µg/mL (≈ 91.1 µM) and the MIC (Escherichia coli [31]) was over 64 µg/mL.

Molecule `CCNc1nnc(-c2sc(-c3ccc4ccccc4c3)nc2C)o1` has an MIC (Escherichia coli [30]) of 64 µg/mL (≈ 190 µM), an MIC (Clostridioides difficile) of 64 µg/mL (≈ 190 µM) and an MIC (Candida albicans [25]) of over 64 µg/mL. For the same molecule, the MIC (Staphylococcus aureus) was 64 µg/mL (≈ 190 µM) and the MIC (Escherichia coli [31]) was over 64 µg/mL.

`Cc1nc(-c2ccc3ccccc3c2)sc1-c1nnc(N2CCC[C@H]2C(N)=O)o1` showed an MIC (Escherichia coli [30]) of over 64 µg/mL, an MIC (Clostridioides difficile) of over 64 µg/mL and an MIC (Candida albicans [25]) of over 64 µg/mL. It also gave an MIC (Staphylococcus aureus) of over 64 µg/mL and an MIC (Escherichia coli [31]) of over 64 µg/mL.
